Measurements from ChEMBL document CHEMBL2203173 (J Med Chem, 2012).

Tests used:
Mus musculus [1] = assay: Toxicity in BALB/c nu/nu mouse xenografted with human DMS53 cells assessed as change in kidney histology at 10 mg/kg, po administered for 3 times a week measured after 20 days; assay type: organism-based, DMS-53; design: dose 10 mg/kg, route oral; details: in vivo, 480 h
Method in brief: (§1)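 Nude mice bearing DMS-53 xenografts gavaged 3 times/week for 20 days, vehicle 30% propylene glycol/saline, vehicle controls, n = 6-11 mice/condition. Sacrifice on day 20. Organ weights and hematological indices recorded. Spleen, kidney, liver, heart, lungs and brain examined histologically, hearts stained with Gomori Trichrome for fibrosis.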

Mus musculus [2] = assay: Toxicity in BALB/c nu/nu mouse xenografted with human DMS53 cells assessed as change in brain histology at 10 mg/kg, po administered for 3 times a week measured after 20 days; assay type: organism-based, DMS-53; design: dose 10 mg/kg, route oral; details: in vivo, 480 h; method in brief: as §1
Mus musculus [3] = assay: Toxicity in BALB/c nu/nu mouse xenografted with human DMS53 cells assessed as change in kidney histology at 7.5 mg/kg, po administered for 3 times a week measured after 20 days; assay type: organism-based, DMS-53; design: dose 7.5 mg/kg, route oral; details: in vivo, 480 h; method in brief: as §1
DMS-53 = assay: Antiproliferative activity at human DMS53 cells after 72 hrs by MTT assay; assay type: functional, cell-based; details: Homo sapiens, DMS-53, 72 h
Mus musculus [4] = assay: Toxicity in BALB/c nu/nu mouse xenografted with human DMS53 cells assessed as change in liver histology at 10 mg/kg, po administered for 3 times a week measured after 20 days; assay type: organism-based, DMS-53; design: dose 10 mg/kg, route oral; details: in vivo, 480 h; method in brief: as §1
Mus musculus [5] = assay: Toxicity in BALB/c nu/nu mouse xenografted with human DMS53 cells assessed as change in liver histology at 20 mg/kg, po administered for 3 times a week measured after 20 days; assay type: organism-based, DMS-53; design: dose 20 mg/kg, route oral; details: in vivo, 480 h; method in brief: as §1
Mus musculus [6] = assay: Toxicity in BALB/c nu/nu mouse xenografted with human DMS53 cells assessed as change in spleen weight at 10 mg/kg, po administered for 3 times a week measured after 20 days; assay type: organism-based, DMS-53; design: dose 10 mg/kg, route oral; details: in vivo, 480 h
Method in brief: (§2)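 DMS-53 xenograft nude mice were gavaged 3 times/week in 30% propylene glycol/saline vehicle for 20 days and then sacrificed. Organ weights and histology of spleen, kidney, liver, heart, lungs and brain were compared with vehicle controls. n = 6-11 mice/condition.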

Mus musculus [7] = assay: Toxicity in BALB/c nu/nu mouse xenografted with human DMS53 cells assessed as change in spleen histology at 10 mg/kg, po administered for 3 times a week measured after 20 days; assay type: organism-based, DMS-53; design: dose 10 mg/kg, route oral; details: in vivo, 480 h; method in brief: as §2
Mus musculus [8] = assay: Toxicity in BALB/c nu/nu mouse xenografted with human DMS53 cells assessed as cardiac fibrosis at 7.5 mg/kg, po administered for 3 times a week measured after 20 days using Gomori Trichrome stain; assay type: organism-based, Heart, DMS-53; design: dose 7.5 mg/kg, route oral; details: in vivo, 480 h
Method in brief: (§3)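 DMS-53 xenograft nude mice given oral gavage 3 times/week in 30% propylene glycol/saline for 20 days. Heart sections taken after 20 days were stained with Gomori Trichrome for fibrosis and viewed at 100×. Other organs were examined histologically.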

Mus musculus [9] = assay: Cardiotoxicity in BALB/c nu/nu mouse xenografted with human DMS53 cells at 7.5 mg/kg, po administered for 3 times a week measured after 20 days; assay type: toxicity, organism-based, DMS-53; design: dose 7.5 mg/kg, route oral; details: in vivo, 480 h; method in brief: as §3
Mus musculus [10] = assay: Toxicity in BALB/c nu/nu mouse xenografted with human DMS53 cells assessed as change in spleen histology at 20 mg/kg, po administered for 3 times a week measured after 20 days; assay type: organism-based, DMS-53; design: dose 20 mg/kg, route oral; details: in vivo, 480 h; method in brief: as §2
MRC5 = assay: Antiproliferative activity at human MRC5 cells after 72 hrs by MTT assay; assay type: functional, cell-based; details: MRC5, 72 h
Mus musculus [11] = assay: Toxicity in BALB/c nu/nu mouse xenografted with human DMS53 cells assessed as change in heart histology at 7.5 mg/kg, po administered for 3 times a week measured after 20 days; assay type: organism-based, DMS-53; design: dose 7.5 mg/kg, route oral; details: in vivo, 480 h; method in brief: as §1
Mus musculus [12] = assay: Toxicity in BALB/c nu/nu mouse xenografted with human DMS53 cells assessed as change in heart weight at 10 mg/kg, po administered for 3 times a week measured after 20 days; assay type: organism-based, DMS-53; design: dose 10 mg/kg, route oral; details: in vivo, 480 h; method in brief: as §1
Mus musculus [13] = assay: Cardiotoxicity in human DMS53 cells xenografted BALB/c nu/nu mouse at 20 mg/kg, po administered for 3 times a week measured after 20 days; assay type: toxicity, organism-based, DMS-53; design: dose 20 mg/kg, route oral; details: in vivo, 480 h; method in brief: as §3
Mus musculus [14] = assay: Cardiotoxicity in human DMS53 cells xenografted BALB/c nu/nu mouse at 10 mg/kg, po administered for 3 times a week measured after 20 days; assay type: toxicity, organism-based, DMS-53; design: dose 10 mg/kg, route oral; details: in vivo, 480 h; method in brief: as §3
Mus musculus [15] = assay: Toxicity in BALB/c nu/nu mouse xenografted with human DMS53 cells assessed as change in heart histology at 20 mg/kg, po administered for 3 times a week measured after 20 days; assay type: organism-based, DMS-53; design: dose 20 mg/kg, route oral; details: in vivo, 480 h; method in brief: as §1
Mus musculus [16] = assay: Toxicity in BALB/c nu/nu mouse xenografted with human DMS53 cells assessed as change in hematocrit level at 10 mg/kg, po administered for 3 times a week measured after 20 days; assay type: organism-based, DMS-53; design: dose 10 mg/kg, route oral; details: in vivo, 480 h; method in brief: as §1
Mus musculus [17] = assay: Toxicity in BALB/c nu/nu mouse xenografted with human DMS53 cells assessed as change in brain histology at 7.5 mg/kg, po administered for 3 times a week measured after 20 days; assay type: organism-based, DMS-53; design: dose 7.5 mg/kg, route oral; details: in vivo, 480 h; method in brief: as §1
[18] = Toxicity in po dosed BALB/c nu/nu mouse xenografted with human DMS53 cells measured for 28 days; assay type: organism-based, DMS-53; details: in vivo
Method in brief: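 Oral dose-range-finding study to set the maximum tolerated dose in nude mice bearing DMS-53 tumors, with dosing over a 28-day treatment period.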

Mus musculus [19] = assay: Toxicity in BALB/c nu/nu mouse xenografted with human DMS53 cells assessed as change in liver histology at 7.5 mg/kg, po administered for 3 times a week measured after 20 days; assay type: organism-based, DMS-53; design: dose 7.5 mg/kg, route oral; details: in vivo, 480 h; method in brief: as §1
Mus musculus [20] = assay: Toxicity in BALB/c nu/nu mouse xenografted with human DMS53 cells assessed as change in lungs histology at 10 mg/kg, po administered for 3 times a week measured after 20 days; assay type: organism-based, DMS-53; design: dose 10 mg/kg, route oral; details: in vivo, 480 h; method in brief: as §1
Mus musculus [21] = assay: Toxicity in BALB/c nu/nu mouse xenografted with human DMS53 cells assessed as change in heart histology at 10 mg/kg, po administered for 3 times a week measured after 20 days; assay type: organism-based, DMS-53; design: dose 10 mg/kg, route oral; details: in vivo, 480 h; method in brief: as §1
Mus musculus [22] = assay: Toxicity in BALB/c nu/nu mouse xenografted with human DMS53 cells assessed as cardiac fibrosis at 20 mg/kg, po administered for 3 times a week measured after 20 days using Gomori Trichrome stain; assay type: organism-based, Heart, DMS-53; design: dose 20 mg/kg, route oral; details: in vivo, 480 h; method in brief: as §3
Mus musculus [23] = assay: Toxicity in BALB/c nu/nu mouse xenografted with human DMS53 cells assessed as change in brain histology at 20 mg/kg, po administered for 3 times a week measured after 20 days; assay type: organism-based, DMS-53; design: dose 20 mg/kg, route oral; details: in vivo, 480 h; method in brief: as §1
Mus musculus [24] = assay: Toxicity in BALB/c nu/nu mouse xenografted with human DMS53 cells assessed as change in kidney histology at 20 mg/kg, po administered for 3 times a week measured after 20 days; assay type: organism-based, DMS-53; design: dose 20 mg/kg, route oral; details: in vivo, 480 h; method in brief: as §1
Mus musculus [25] = assay: Toxicity in BALB/c nu/nu mouse xenografted with human DMS53 cells assessed as cardiac fibrosis at 10 mg/kg, po administered for 3 times a week measured after 20 days using Gomori Trichrome stain; assay type: organism-based, Heart, DMS-53; design: dose 10 mg/kg, route oral; details: in vivo, 480 h; method in brief: as §3
Mus musculus [26] = assay: Toxicity in BALB/c nu/nu mouse xenografted with human DMS53 cells assessed as change in lungs histology at 7.5 mg/kg, po administered for 3 times a week measured after 20 days; assay type: organism-based, DMS-53; design: dose 7.5 mg/kg, route oral; details: in vivo, 480 h; method in brief: as §2
A549 = assay: Antiproliferative activity at human A549 cells after 72 hrs by MTT assay; assay type: functional, cell-based
Mus musculus [27] = assay: Toxicity in BALB/c nu/nu mouse xenografted with human DMS53 cells assessed as change in hemoglobin level at 10 mg/kg, po administered for 3 times a week measured after 20 days; assay type: organism-based, DMS-53; design: dose 10 mg/kg, route oral; details: in vivo, 480 h; method in brief: as §1
Mus musculus [28] = assay: Toxicity in BALB/c nu/nu mouse xenografted with human DMS53 cells assessed as change in spleen histology at 7.5 mg/kg, po administered for 3 times a week measured after 20 days; assay type: organism-based, DMS-53; design: dose 7.5 mg/kg, route oral; details: in vivo, 480 h; method in brief: as §2

With `CCN(C)C(=S)NN=C(c1ccccn1)c1ccccn1.Cl` the Activity (Mus musculus [1]) was “Non-toxic”, the Activity (Mus musculus [2]) was “Non-toxic” and the Activity (Mus musculus [3]) was “Non-toxic”. For the same molecule, the IC50 (DMS-53) was 6 nM, the Activity (Mus musculus [4]) was “Non-toxic” and the Activity (Mus musculus [5]) was “Non-toxic”. For the same molecule, the Activity (Mus musculus [6]) was “Non-toxic”, the Activity (Mus musculus [7]) was “Non-toxic” and the Activity (Mus musculus [8]) was “Non-toxic”. The Activity (Mus musculus [9]) was “Non-toxic”, the Activity (Mus musculus [10]) was “Non-toxic” and the IC50 (MRC5) was > 10000 nM. For the same molecule, the Activity (Mus musculus [11]) was “Non-toxic”, the Activity (Mus musculus [12]) was “Toxic” and the Activity (Mus musculus [13]) was “Non-toxic”. The Activity (Mus musculus [14]) was “Non-toxic”, the Activity (Mus musculus [15]) was “Non-toxic” and the Activity (Mus musculus [16]) was “Toxic”. The Activity (Mus musculus [17]) was “Non-toxic”, the MTD at 672 h [18] was 10 mg/kg and the Activity (Mus musculus [19]) was “Non-toxic”. For the same molecule, the Activity (Mus musculus [20]) was “Non-toxic”, the Activity (Mus musculus [21]) was “Non-toxic” and the Activity (Mus musculus [22]) was “Non-toxic”. The Activity (Mus musculus [23]) was “Non-toxic”, the Activity (Mus musculus [24]) was “Non-toxic” and the Activity (Mus musculus [25]) was “Non-toxic”. For the same molecule, the Activity (Mus musculus [26]) was “Non-toxic”, the IC50 (A549; a549) was 1 nM and the Activity (Mus musculus [27]) was “Toxic”. For the same molecule, the Activity (Mus musculus [28]) was “Non-toxic”.
For `CN(C(=S)NN=C(c1ccccn1)c1ccccn1)C1CCCCC1.Cl`, the Activity (Mus musculus [1]) was “Non-toxic”, the Activity (Mus musculus [2]) was “Non-toxic” and the Activity (Mus musculus [3]) was “Non-toxic”. For the same molecule, the IC50 (DMS-53) was 7 nM, the Activity (Mus musculus [4]) was “Non-toxic” and the Activity (Mus musculus [5]) was “Non-toxic”. The Activity (Mus musculus [6]) was “Non-toxic”, the Activity (Mus musculus [7]) was “Non-toxic” and the Activity (Mus musculus [8]) was “Non-toxic”. The Activity (Mus musculus [9]) was “Non-toxic”, the Activity (Mus musculus [10]) was “Non-toxic” and the IC50 (MRC5) was > 10000 nM. The Activity (Mus musculus [11]) was “Non-toxic”, the Activity (Mus musculus [12]) was “Non-toxic” and the Activity (Mus musculus [13]) was “Non-toxic”. For the same molecule, the Activity (Mus musculus [14]) was “Non-toxic”, the Activity (Mus musculus [15]) was “Non-toxic” and the Activity (Mus musculus [16]) was “Non-toxic”. For the same molecule, the Activity (Mus musculus [17]) was “Non-toxic”, the MTD at 672 h [18] was 20 mg/kg and the Activity (Mus musculus [19]) was “Non-toxic”. For the same molecule, the Activity (Mus musculus [20]) was “Non-toxic”, the Activity (Mus musculus [21]) was “Non-toxic” and the Activity (Mus musculus [22]) was “Non-toxic”. The Activity (Mus musculus [23]) was “Non-toxic”, the Activity (Mus musculus [24]) was “Non-toxic” and the Activity (Mus musculus [25]) was “Non-toxic”. For the same molecule, the Activity (Mus musculus [26]) was “Non-toxic”, the IC50 (A549; Homo sapiens, A549, 72 h) was 4 nM and the Activity (Mus musculus [27]) was “Non-toxic”. The Activity (Mus musculus [28]) was “Non-toxic”.
